The results in this text go back to ChEMBL document CHEMBL2434879, “Small molecular inhibitors of miR-1 identified from photocycloadducts of acetylenes with 2-methoxy-1,4-naphthalenequinone” (Bioorg Med Chem, 2013).

Holding throughout (type): cell-based
The subject of assay [1] is Nucleic Acid. In words: Inhibition of microRNA miR-1 (unknown origin) transfected in mouse C2C12 cells at 5 uM after 48 hrs by luciferase reporter gene assay relative to DMSO-treated control. The method, boiled down:
(§1)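 C2C12 co-transfected at 70% confluence with miR-1 luciferase reporter (0.25 µg) plus β-galactosidase plasmid (0.25 µg, transfection control) via lipofectamine 2000. After 6 h the medium was switched to DMEM with 2% horse serum to induce differentiation, and compound was added (DMSO final 1:1000). Cells were incubated 48 h at 37 °C, 5% CO2, then luciferase read and normalized to DMSO. Triplicates, mean ± SE (n = 3).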
(In a reporter assay the amount or activity of a reporter protein is the signal.)

Assay [2] concerns Nucleic Acid. In words: Inhibition of microRNA miR-214 (unknown origin) transfected in human A549 cells at 10 uM after 48 hrs by luciferase reporter gene assay relative to DMSO-treated control. Put shortly:
(§2)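 Cells transfected with the matching miRNA luciferase reporter ([…] for miR-150; A549 for miR-25 or miR-214), with β-gal as internal reference. Treated with 10 µM compound in high-glucose DMEM with 2% FBS (DMSO final 1:1000) for 48 h at 37 °C, 5% CO2. Luciferase signal was normalized to the DMSO control. Triplicates, mean ± SE (n = 3).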

The subject of assay [3] is Nucleic Acid. In words: Inhibition of microRNA miR-25 (unknown origin) transfected in human A549 cells at 10 uM after 48 hrs by luciferase reporter gene assay relative to DMSO-treated control. The method, boiled down: as §2
The subject of assay [4] is Nucleic Acid. In words: Inhibition of microRNA miR-150 (unknown origin) transfected in mouse […] cells at 10 uM after 48 hrs by luciferase reporter gene assay relative to DMSO-treated control. Put shortly: as §2
In assay [5] the test system is Nucleic Acid. The experiment in a line: Inhibition of microRNA miR-1 (unknown origin) transfected in mouse C2C12 cells at 10 uM after 48 hrs by luciferase reporter gene assay relative to DMSO-treated control. The method, boiled down:
as §1

In assay [6] the test system is Nucleic Acid. In words: Inhibition of microRNA miR-1 (unknown origin) transfected in mouse C2C12 cells after 48 hrs by luciferase reporter gene assay relative to DMSO-treated control. Put shortly: as §1
Assay [7] concerns Nucleic Acid. In words: Reduction in cytoplasmic level of microRNA miR-9 (unknown origin) transfected in human MCF7 cells at 10 uM after 48 hrs by quantitative RT-PCR method relative to DMSO-treated control. The method, boiled down:
(§3)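 Total RNA (TRIZOL) taken after 48 h compound or DMSO treatment from differentiated C2C12 (miR-1), HeLa (miR-21), A549 (miR-25, miR-214), MCF-7 (miR-9) and […] (miR-150). 2 µg RNA per RT with miRNA-specific primers (16 °C 30 min, 42 °C 30 min, 85 °C 5 min). TaqMan qPCR: 95 °C 10 min, then 40 cycles of 95 °C 15 s and 60 °C 1 min. Comparative Ct method, normalized to DMSO; triplicates, mean ± SE (n = 3).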

Assay [8] concerns Nucleic Acid. In words: Reduction in cytoplasmic level of microRNA miR-21 (unknown origin) transfected in human HeLa cells at 10 uM after 48 hrs by quantitative RT-PCR method relative to DMSO-treated control. The method, boiled down:
as §3

Assay [9] concerns Nucleic Acid. The experiment in a line: Reduction in cytoplasmic level of microRNA miR-214 (unknown origin) transfected in human A549 cells at 10 uM after 48 hrs by quantitative RT-PCR method relative to DMSO-treated control. The method, boiled down:
as §3

For assay [10], the system named is Nucleic Acid. The experiment in a line: Reduction in cytoplasmic level of microRNA miR-25 (unknown origin) transfected in human A549 cells at 10 uM after 48 hrs by quantitative RT-PCR method relative to DMSO-treated control. The method, boiled down: as §3
Assay [11] deals with Nucleic Acid. In words: Reduction in cytoplasmic level of microRNA miR-150 (unknown origin) transfected in mouse […] cells at 10 uM after 48 hrs by quantitative RT-PCR method relative to DMSO-treated control. The method, boiled down:
as §3

Assay [12] relates to Nucleic Acid. The experiment in a line: Reduction in cytoplasmic level of microRNA miR-1 (unknown origin) transfected in mouse C2C12 cells at 10 uM after 48 hrs by quantitative RT-PCR method relative to DMSO-treated control. The method, boiled down: as §3
Assay [13] deals with Nucleic Acid. The experiment in a line: Inhibition of microRNA miR-9 (unknown origin) transfected in human MCF7 cells at 10 uM after 48 hrs by luciferase reporter gene assay relative to DMSO-treated control. Put shortly: (§4)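 Reporter cells for miR-21 (HeLa) or miR-9 (MCF-7) given 10 µM compound for 48 h. Luciferase signal normalized to DMSO control. Triplicates, mean ± SE (n = 3).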

Assay [14] concerns Nucleic Acid. In words: Inhibition of microRNA miR-21 (unknown origin) transfected in human HeLa cells at 10 uM after 48 hrs by luciferase reporter gene assay relative to DMSO-treated control. Put shortly: as §4

Activity calls are given as the source filed them. The calls are words filed in the database; no cut-off is given here.

Turning to `COC12C=C(c3ccc(OC(C)=O)c4ncccc34)C1C(=O)c1ccccc1C2=O` (centres undefined), the inhibition entry in the assay with Nucleic Acid [1] was “inactive”.

In the case of `COC12C(=O)c3ccccc3C(=O)C1C(C1CC1)=C2c1cncc2ccccc12` (centres undefined), the fold change (FC) was determined as 1.1 with Nucleic Acid [2], 1.16 in the assay with Nucleic Acid [3], 1.75 in the assay with Nucleic Acid [4] and 0.87 with Nucleic Acid [5].

As to `COC12C(=O)c3ccccc3C(=O)C1C(c1ccc(OC(C)=O)c3ncccc13)=C2[Si](C)(C)C` (centres undefined), in the assay with Nucleic Acid [1], the inhibition result was “inactive”.

For the molecule `COC12C(=O)c3ccccc3C(=O)C1C(C1CC1)=C2c1cccnc1` (centres undefined), the fold change (FC) in the assay on Nucleic Acid [2] was found to be 0.91; with Nucleic Acid [3], 0.97; with Nucleic Acid [4] it was 1.04; with Nucleic Acid [5] it was 0.93.

As for `COc1ccc(C2=C(C3CC3)C3C(=O)c4ccccc4C(=O)C23OC)c2cccnc12` (centres undefined), in the assay on Nucleic Acid [1], the inhibition result was “Active”.

Regarding `COC12C(=O)c3ccccc3C(=O)C1C(c1cnccn1)=C2c1ccccc1` (centres undefined), the fold change (FC) in the assay with Nucleic Acid [2] turned out to be 0.93; with Nucleic Acid [3] it was 1.01; in the assay with Nucleic Acid [4], 1.32; in the assay with Nucleic Acid [5], 1.12.

As to `COC12C(=O)c3ccccc3C(=O)C1C(c1ccccn1)=C2c1ccccc1` (centres undefined), the fold change (FC) came to 0.95 in the assay on Nucleic Acid [2], 0.95 with Nucleic Acid [3], 1.16 in the assay on Nucleic Acid [4] and 0.9 with Nucleic Acid [5].

In the case of `COC12C(=O)c3ccccc3C(=O)C1C(c1ccccc1)=C2c1ccc(OC(C)=O)c2ncccc12` (centres undefined), the inhibition result in the assay on Nucleic Acid [1] was “inactive”.

As to `COC12C(=O)c3ccccc3C(=O)C1C(C1CC1)=C2c1ccccn1` (centres undefined), the fold change (FC) amounted to 0.82 in the assay on Nucleic Acid [2], 0.92 in the assay on Nucleic Acid [3], 1.2 with Nucleic Acid [4] and 1.55 in the assay with Nucleic Acid [5].

For `COC12C(=O)c3ccccc3C(=O)C1C(C1CC1)=C2c1cncnc1` (centres undefined), the fold change (FC) in the assay with Nucleic Acid [2] was 1.28; in the assay with Nucleic Acid [3], 1.16; with Nucleic Acid [4] it was 1.02; in the assay on Nucleic Acid [5], 2.06.

Consider `COC12C=C(c3ccc(O)c4ncccc34)C1C(=O)c1ccccc1C2=O` (centres undefined), for which the inhibition result in the assay on Nucleic Acid [1] is “inactive”.

For the molecule `COC12C(=O)c3ccccc3C(=O)C1C(c1ccc(O)c3ncccc13)=C2[Si](C)(C)C` (centres undefined), the inhibition entry in the assay with Nucleic Acid [1] was “Active”.

Consider `COC12C(=O)c3ccccc3C(=O)C1C(c1ccc(OC(=O)OC(C)(C)C)c3ncccc13)=C2[Si](C)(C)C` (centres undefined), for which the inhibition entry with Nucleic Acid [1] is “inactive”.

Turning to `COc1ccc(C2=CC3(OC)C(=O)c4ccccc4C(=O)C23)c2cccnc12` (centres undefined), the inhibition entry in the assay on Nucleic Acid [1] was “inactive”.

With `COC12C(=O)c3ccccc3C(=O)C1C(C1CC1)=C2c1ccc(OC(=O)OC(C)(C)C)c2ncccc12` (centres undefined), the inhibition entry with Nucleic Acid [1] was “inactive”.

Consider `COC12C(=O)c3ccccc3C(=O)C1C(C1CC1)=C2c1cnc2ccccc2c1` (centres undefined), for which the fold change (FC) in the assay on Nucleic Acid [2] worked out at 0.93; in the assay on Nucleic Acid [3] it was 1; with Nucleic Acid [4], 0.83; in the assay with Nucleic Acid [5], 1.36.

On to `COC12C(=O)c3ccccc3C(=O)C1C(c1ccccc1)=C2c1ccc(O)c2ncccc12` (centres undefined), for which the inhibition entry in the assay on Nucleic Acid [1] is “Active”.

In the case of `COc1ccc(C2=C([Si](C)(C)C)C3(OC)C(=O)c4ccccc4C(=O)C23)c2cccnc12` (centres undefined), the inhibition entry in the assay with Nucleic Acid [1] is “Active”.

On to `COC12C=C(c3ccc(OC(=O)OC(C)(C)C)c4ncccc34)C1C(=O)c1ccccc1C2=O` (centres undefined), for which the inhibition entry in the assay with Nucleic Acid [1] is “inactive”.

As to `COC12C(=O)c3ccccc3C(=O)C1C(c1ccccc1)=C2c1ccc(OC(=O)OC(C)(C)C)c2ncccc12` (centres undefined), in the assay on Nucleic Acid [6], the inhibition result is “Dose-dependent effect”. Also, the outcome in the assay with Nucleic Acid [7], in the assay with Nucleic Acid [8], in the assay with Nucleic Acid [9], with Nucleic Acid [10] and with Nucleic Acid [11] was inactive. In addition, the fold change (FC) with Nucleic Acid [12] came to 4; with Nucleic Acid [2], 1.01; with Nucleic Acid [3], 0.95; with Nucleic Acid [4], 1.35; in the assay with Nucleic Acid [5], 7.11. The inhibition entry in the assay on Nucleic Acid [13] and in the assay with Nucleic Acid [14] was “inactive” each time.

For the molecule `COC12C(=O)c3ccccc3C(=O)C1C(C1CC1)=C2c1ccc(OC(C)=O)c2ncccc12` (centres undefined), the inhibition result in the assay on Nucleic Acid [1] is “inactive”.

As for `COC12C(=O)c3ccccc3C(=O)C1C(C1CC1)=C2c1ccc(O)c2ncccc12` (centres undefined), the inhibition result in the assay with Nucleic Acid [1] is “Active”.

Consider `COC12C(=O)c3ccccc3C(=O)C1C(C1CC1)=C2c1cnccn1` (centres undefined), for which the fold change (FC) worked out at 0.74 in the assay with Nucleic Acid [2], 0.83 with Nucleic Acid [3], 1.63 in the assay on Nucleic Acid [4] and 0.84 in the assay with Nucleic Acid [5].

Regarding `COC12C(=O)c3ccccc3C(=O)C1C(c1ccccc1)=C2c1ccccc1` (centres undefined), the fold change (FC) in the assay with Nucleic Acid [2] worked out at 0.58; with Nucleic Acid [3], 0.63; in the assay on Nucleic Acid [4] it was 0.91; in the assay with Nucleic Acid [5], 0.45.

Regarding `COc1ccc(C2=C(c3ccccc3)C3C(=O)c4ccccc4C(=O)C23OC)c2cccnc12` (centres undefined), the inhibition result in the assay on Nucleic Acid [1] is “Active”.
